Screening data from PubChem.
MrgX1 antagonist – blocks BAM8-22 activation of human MrgX1 receptor; Q96LB2; MRGX1-HEK293 calcium flux, Fluo-4, BAM8-22 antagonism; stronger effect = lower value; B-score at 10 µM; actives 1.3% (n = 310,000);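 active means calcium-response B-score plate-corrected more than 3 library SD below zero, starting fluorescence within 5 deviations, no agonist response on first addition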;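 further: peak minus trough fluorescence over baseline after final BAM8-22 challenge near maximal dose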
Target sequence (Q96LB2 whole entry, looked up): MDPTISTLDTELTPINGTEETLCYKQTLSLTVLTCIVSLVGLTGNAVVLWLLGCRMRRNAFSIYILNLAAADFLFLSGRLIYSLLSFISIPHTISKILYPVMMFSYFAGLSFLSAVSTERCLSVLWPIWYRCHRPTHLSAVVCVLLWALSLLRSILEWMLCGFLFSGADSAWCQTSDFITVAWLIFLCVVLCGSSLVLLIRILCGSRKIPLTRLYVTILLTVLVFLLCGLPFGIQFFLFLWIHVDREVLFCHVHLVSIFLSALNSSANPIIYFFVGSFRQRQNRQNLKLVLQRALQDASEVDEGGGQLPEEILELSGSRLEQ
MrgX1 agonist – agonists of human MrgX1 receptor. Q96LB2. MrgX1-HEK293 cells, Fluo-4 calcium fluorescence, agonist mode; stronger effect = higher value. B-score at 10 µM. actives 0.44% (n = 310,000). AID 588627;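 active means calcium response B-score plate-corrected fluorescence ratio at least 3 library SD, with starting fluorescence B-score inside 5 SD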
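Test system: HEK293 cells stably expressing human MrgX1 receptor; Input: fifteen thousand cells per well; Dosing: compound delivered in addition one of three; Schedule: overnight seeding, then 1 h dark dye loading; Technique: Fluo-4 NW calcium fluorescence; Measure: B-scored fluorescence response ratio; Controls: positive and negative controls per plate.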
RGS4 block – human RGS4 inhibition; HEK293 M3R/RGS4 inducible, Fluo-4 calcium flux; stronger effect = higher value; triggered by carbachol at its EC20; B-score at 10 µM; actives 0.45% (n = 310,000); AID 463165;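 active means B-score, a plate-corrected calcium signal, over three deviations above library mean, with baseline fluorescence within five deviations of library mean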;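 further: RGS4 expression induced by doxycycline in cells with stable M3 receptor; B-score is computed from the integrated fluorescence ratio over baseline after carbachol; higher B-score means a larger calcium signal and so more RGS4 inhibition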
Target sequence (P49798 whole entry, looked up): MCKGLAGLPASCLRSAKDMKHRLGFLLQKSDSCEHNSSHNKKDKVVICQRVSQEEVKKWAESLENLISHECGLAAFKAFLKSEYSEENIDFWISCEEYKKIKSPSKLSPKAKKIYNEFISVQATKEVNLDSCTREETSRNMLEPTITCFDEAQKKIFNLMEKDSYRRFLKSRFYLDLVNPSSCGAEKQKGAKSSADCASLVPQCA
RGS4 pot – potentiators or activators of RGS4; actives 0.92% (n = 310,000); HEK293 M3R/inducible RGS4, carbachol calcium flux Fluo4; stronger effect = lower value; B-score at 10 µM;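 active means B-score of the integrated calcium signal more than 4 SD below the library mean, with starting fluorescence not abnormally high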;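 further: negative B-score means reduced calcium response which marks RGS4 activation or potentiation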
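test system = M3R-expressing HEK293 line, RGS4 induced by doxycycline | probe or stimulus = carbachol at ECmax as muscarinic agonist stimulus | timing = dye loading 30 min 37 °C, buffer rest 30 min RT | signal = calcium dye Fluo4 fluorescence | evaluation = B score from integrated fluorescence ratio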
MrgX1 allo act – allosterically activates human MrgX1 receptor signaling; Q96LB2; MrgX1-HEK293, Fluo-4 calcium flux, FDSS; stronger effect = higher value; B-score at 10 µM; actives 0.63% (n = 310,000);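 active means plate-corrected calcium response at least 3 library SD above typical, normal starting fluorescence, not activating the receptor alone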;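 further: compound read alongside a low EC10 to EC30 dose of BAM8-22 agonist; peak minus trough fluorescence over baseline measured at the second addition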
MrgX1 ag reconf – reconfirmed activator of human MrgX1 receptor signaling; shares compounds with MrgX1 agonist; MrgX1-HEK293, Fluo-4 calcium fluorescence, FDSS; activation, % at 10 µM; actives 78% (n = 600); AID 602412;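 active means calcium signal rise, corrected for plate position, at least 3 library SD high, with starting brightness within 5 such deviations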
HEK293 Ca flux – counter-screen for MrgX1 antagonists: effect in parental HEK293 cells. shares compounds with MrgX1 antagonist. Fluo-4 calcium fluorescence, FDSS. fluorescence ratio F(max-min)/F0 at 10 µM. actives 2% (n = 4,000). AID 624111;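 active means duplicate-averaged calcium fluorescence ratio at least three times the standard deviation of buffer wells, a nonspecific response in parental cells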
HEK293 Ca counter – MrgX1 allosteric activator counter-screen hit in parental HEK293 cells. shares compounds with MrgX1 antagonist. parental HEK293 calcium flux, Fluo-4 fluorescence ratio; stronger effect = higher value. fluorescence ratio F(max-min)/F0 at 10 µM. actives 0.4% (n = 4,000);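 active means calcium fluorescence ratio, averaged over duplicates, at least 3 SD of the buffer-well ratio, meaning a nonspecific response in receptor-free cells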;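 further: untransfected parental HEK293 lacking MrgX1 used as counterscreen for MrgX1 allosteric activators; fluorescence change taken during the second addition on a kinetic imager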
HEK293 Ca cntr2 – MrgX1 activator counter-screen hit in parental HEK293 cells. fluorescence ratio F(max-min)/F0 at 10 µM. shares compounds with MrgX1 antagonist. Fluo-4 calcium fluorescence (FDSS); stronger effect = higher value. actives 8.7% (n = 4,000);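 active means calcium fluorescence ratio at least three times the spread of buffer wells, meaning a non-specific response in parental cells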
Active calls of the source: *; i = inactive; . = not tested or not shown. A selection: hits, their analogues and other compounds. The true share with any hit is near 3.5%.

SMILES | MrgX1 antagonist | MrgX1 agonist | RGS4 block | RGS4 pot | MrgX1 allo act | MrgX1 ag reconf | HEK293 Ca flux | HEK293 Ca counter | HEK293 Ca cntr2
N/C(=N\OC(=O)C1CCCCC1)c1ccc(Br)cc1 | i | i | i | i | i | . | . | . | .
CCOc1ccc(N=C2NC(=O)S/C2=C\c2ccc(N(C)C)cc2)cc1 | i | 26.9* | i | i | i | 261.4%* | 0.25* | i | 59.4*
O=C(Nc1ccc(Br)cc1Cl)c1ccc2c(=O)n3c(nc2c1)CCC3 | i | 55* | i | i | i | 467.7%* | i | i | 102*
Cc1onc(-c2ccccc2)c1C(=O)NNC(=S)NC(=O)c1ccc2c(c1)OCO2 | i | 76.5* | i | i | i | 412.2%* | i | i | 104*
Cc1ccc(S(=O)(=O)/N=c2\sccn2C)cc1 | i | i | i | i | i | . | . | . | .
O=C1COc2ccc(C(=O)CSc3nnc(Cc4cccs4)n3-c3ccccc3)cc2N1 | i | 26.6* | i | i | i | 174.8%* | i | i | i
CC(C)N(C(=O)COC(=O)CNS(=O)(=O)c1ccccc1F)c1ccccc1 | i | i | i | i | i | . | . | . | .
O=C1CCCC(O)=C1Sc1ccccc1C(=O)O | i | i | i | i | i | . | . | . | .
CCC(=O)OC1(C)C(=O)C=C2C=C(CCCCNC(=O)OC(C)(C)C)OC=C2C1=O (centres undefined) | i | i | i | i | i | . | . | . | .
O=C(NCC(=O)N(c1cccnc1)C(C(=O)NC1CCCC1)c1cccs1)c1cccs1 (centres undefined) | i | i | i | i | i | . | . | . | .
Cc1c2ccccc2nc2c(F)c(NCCO)c(F)c(F)c12 | i | 30.3* | i | i | i | i | 0.115* | i | i
Cc1cc(CSC(=N)N)c(CSC(=N)N)cc1C | i | 91.1* | i | i | i | 246.4%* | i | i | i
CC(C)CCc1noc(CN(C)CCC2CCOCC2)n1 | i | i | i | i | i | . | . | . | .
CCn1ccnc1CNC(=O)C1CCC(=O)N(Cc2ccccc2F)C1 (centres undefined) | i | i | i | i | i | . | . | . | .
CC(C)OC(=O)CSc1nnc(-c2ccncc2)n1N | i | 40.9* | i | i | i | i | i | i | i
O=c1c2ccccc2nc(SCc2cccc(F)c2)n1C1CCCC1 | i | 28.8* | i | i | i | 196.4%* | i | 52.8* | i
CCOc1cc(/C=C2\CN(C)C/C(=C\c3ccc(O)c(OCC)c3)C2=O)ccc1O | i | i | i | i | i | . | . | . | .
Cc1cc2c(=O)oc(-c3ccccc3Br)nc2s1 | . | . | i | i | . | . | . | . | .
Cc1ccccc1C(=O)NNC(=S)NC(=O)COc1ccccc1 | i | 120* | i | i | i | 640.4%* | i | i | 125*
CN(C)CCOC1c2ccccc2CCc2ccc3ccccc3c21 (centres undefined) | i | 56.9* | i | i | i | 141.9%* | i | i | i
CCOP(=O)(OCC)C(NC(=O)Nc1c(C)cc(C)cc1C)c1ccccc1 (centres undefined) | i | i | i | i | i | . | . | . | .
C#CC[N+]1(CC#Cc2cccc(C)c2)CCCCC1 | i | i | i | i | i | . | . | . | .
CCN1C=C(Cc2ccc(F)cc2)C2=C(C1)C(c1ccc(F)cc1)C(C#N)=C(N)O2 (centres undefined) | i | i | i | i | i | . | . | . | .
Cc1cc(=O)oc2ccc(OCC(=O)N3CCC(C)CC3)cc12 | i | 27.8* | i | i | i | 215.3%* | i | i | i
COC(=O)C1=C(C)OC(N)=C(C#N)C1c1cc(OC)c(OCC(N)=O)cc1Cl (centres undefined) | i | 42.7* | i | i | i | 230.3%* | i | i | 56.5*
SMILES | MrgX1 antagonist | MrgX1 agonist | RGS4 block | RGS4 pot | MrgX1 allo act | MrgX1 ag reconf | HEK293 Ca flux | HEK293 Ca counter | HEK293 Ca cntr2
CN(Cc1cccs1)C(=O)CCCc1c[nH]c2ccccc12 | i | 26.6* | i | i | i | 160.8%* | i | i | i
Cc1ccc(-n2ncc3c(NCc4ccc5c(c4)OCO5)ncnc32)c(C)c1 | i | 32.2* | i | i | i | 224.1%* | i | i | 48.2*
O=C1Cc2ccccc2Sc2c(OCCN3CCCCC3)cccc21 | i | 27.3* | i | i | i | 202.9%* | i | i | i
Cc1ccc(-c2csc3ncn(CC(=O)N4CCOCC4)c(=O)c23)cc1C | i | 32.2* | i | i | i | 134.7%* | i | i | i
CCOc1ccccc1NC(=O)CSc1ccc(-c2sc(C)nc2C)nn1 | i | 37* | i | i | i | 169.6%* | i | i | i
CCCCCC(=O)N/N=C(\C)c1ccccn1 | i | 86* | i | i | i | i | i | i | i
O=C(NCC(=O)N1CCN(c2ccccc2F)CC1)c1ccco1 | . | . | i | i | . | . | . | . | .
O=C(C[n+]1cn(C(F)F)c2ccccc21)c1ccc(OC(F)F)cc1 | i | i | i | i | i | . | . | . | .
Fc1ccc(-n2nnc(-c3cccnc3)n2)cc1 | i | i | i | i | i | . | . | . | .
CCn1c(=O)n(CCc2ccccc2)c(=O)c2c3c(sc21)CCCC3 | i | i | i | i | i | . | . | . | .
Cc1oc2cc(O)ccc2c(=O)c1-c1nncn1-c1ccccc1 | i | 29.8* | i | i | i | i | i | i | i
COc1ccc(CNC(=O)CN(C)S(=O)(=O)c2ccc(Cl)cc2)cc1 | i | i | i | i | i | . | . | . | .
CCOC(=O)N1CCN(c2nc(-c3ccc(OC)cc3)no2)CC1 | i | 73.7* | i | i | i | i | i | i | i
CC(=O)COc1cccc2ccc(/C=C/c3ccc(Br)s3)nc12 | i | 38.4* | i | i | i | 162.7%* | i | i | 48.9*
